Dynein transport: blocks dynein driven cargo transport along microtubules; 3617.4 mouse cells, GR-EGFP nuclear translocation imaging; test concentration mostly 20 µM; stimulated with dexamethasone, 1 µM; active compounds read low; z-score, hits read low; 220,000 tested, 0.47% active; AID 1381;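 active = plate z-score of nuclear minus cytoplasmic receptor signal below a set negative limit, without overly bright fluorescence or cell loss, cut at about -3.5 in these data, passing the limit was not always enough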;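 also: z-score of nuclear minus cytoplasmic ring GR-EGFP intensity difference per well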
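Also added: dexamethasone, 1.0 µM final. Medium: tet-free, stripped-serum medium. Detection: fixed, Hoechst-stained cells imaged at 10x for EGFP. Read-out: nuclear-to-cytoplasmic GR-EGFP distribution per well. Times: induction 48 h, compound 1 h, agonist 30 min.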
NOD2-RIPK2 inh: inhibitors of human NOD2-RIPK2 interaction. CHO BLA complementation NOD2-RIPK2, CCF4 ratio. inhibition, % at 4.98 µM. 360,000 tested, 0.38% active; in the data active = inhibition above about 21%;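 also: 0% = vehicle only and 100% = reference blocker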
Beta2AR agonist: agonists of human beta-2 adrenergic receptor inducing internalization | 340,000 tested, 0.43% active | P07550 | Am2.2-beta2AR cells, FAP receptor internalization, flow cytometry | response, % (no concentration beside the values);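 active = response above a set limit, near 3 SD of response in nonfluorescent compounds, cut at about 42% in these data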
TLR9-MyD88 inh: TLR9-MyD88 interaction inhibition | inhibition, % at 4.98 µM | CHO BLA complementation TLR9-MyD88, CCF4 FRET ratio | 340,000 tested, 0.21% active | AID 504734 | Q9NR96+Q99836;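 active = inhibition above the mean over all tested compounds plus 3 SD, cut at about 21% in these data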;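 also: 0% = DMSO only wells and 100% = clavulanate BLA inhibitor control wells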
ABHD5-PLIN5 inh: blocks binding of human ABHD5 to perilipin-5; inhibition, % at 4 µM; Q00G26+Q8WTS1; Split G. princeps luciferase complementation, luminescence, 4 h; AID 602281; 360,000 tested, 0.78% active;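 active = inhibition above the mean inhibition across every tested compound plus 3 SD, cut at about 22% in these data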;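 also: 0% = DMSO only wells and the 100% control is not disclosed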
Target sequence (Q00G26 whole entry, looked up): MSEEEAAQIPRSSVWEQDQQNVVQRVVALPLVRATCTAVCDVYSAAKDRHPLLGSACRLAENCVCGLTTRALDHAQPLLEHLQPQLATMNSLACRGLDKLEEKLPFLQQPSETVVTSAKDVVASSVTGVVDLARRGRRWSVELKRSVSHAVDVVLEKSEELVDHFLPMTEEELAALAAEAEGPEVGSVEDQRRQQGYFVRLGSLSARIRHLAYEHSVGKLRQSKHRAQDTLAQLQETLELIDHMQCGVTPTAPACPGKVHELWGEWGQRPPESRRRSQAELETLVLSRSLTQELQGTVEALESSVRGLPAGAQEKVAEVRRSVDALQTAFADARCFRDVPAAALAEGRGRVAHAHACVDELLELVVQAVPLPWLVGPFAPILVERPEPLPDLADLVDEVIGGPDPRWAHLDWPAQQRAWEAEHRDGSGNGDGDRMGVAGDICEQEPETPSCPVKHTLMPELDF
Target sequence (Q8WTS1 whole entry, looked up): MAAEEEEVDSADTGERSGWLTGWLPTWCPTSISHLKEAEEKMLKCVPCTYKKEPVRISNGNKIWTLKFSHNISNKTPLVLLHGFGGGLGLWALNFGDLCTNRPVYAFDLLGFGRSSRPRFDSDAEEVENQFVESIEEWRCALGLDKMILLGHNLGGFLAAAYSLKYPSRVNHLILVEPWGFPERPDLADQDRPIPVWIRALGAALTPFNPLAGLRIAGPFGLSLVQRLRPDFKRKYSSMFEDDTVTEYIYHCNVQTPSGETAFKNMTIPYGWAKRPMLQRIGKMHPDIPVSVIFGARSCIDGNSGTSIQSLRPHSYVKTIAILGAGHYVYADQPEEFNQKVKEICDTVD
TLR4-MyD88 BLA: inhibitors of human TLR4-MyD88 binding; HeLa CL3-4 TLR4/MyD88 BLA complementation, FRET ratio; inhibition, % at 8.4 µM; 200,000 tested, 0.18% active; O00206+Q99836; in the data active = inhibition above about 25%;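 also: 0% = vehicle and 100% = reference inhibitor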
B2AR ag CP1: agonists of human beta-2 adrenergic receptor | shares compounds with Beta2AR agonist | Am2.2-beta2AR cells, FAP surface receptor, flow cytometry; active compounds read low | percent response (surface receptor), % at 10 µM | 1,100 tested, 25% active;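 active = surface receptor percent response at or below 58%, roughly 3 SD from nonfluorescent compounds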
FAP fluor counter: fluorescence artifact in beta-2AR agonist FAP counterscreen. AID 588765. calls only at 10 µM. 1,100 tested, under 10 active. Am2.2 cells, FAP fluorogen flow cytometry; active compounds read low. shares compounds with Beta2AR agonist;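 active = percent response below a set limit in fluorescence channel 1 and below 50% in channel 8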
* = called active by the depositor. Only some compounds are listed: those with a hit (about 1.6% of all), similar ones and a draw of the others.

What do the screens show for `COC(=O)C1=C(c2cc3ccccc3s2)C[C@@H]2CC[C@H]1N2C(=O)NCC1CC1`?
NOD2-RIPK2 inh: -2.2; Beta2AR agonist: 7.5; TLR9-MyD88 inh: -7.8; ABHD5-PLIN5 inh: 9.9

Results for O=C1NC(=O)N(c2ccc(Br)cc2)C(=O)/C1=C/c1ccsc1 ?
Dynein transport: 0.107; NOD2-RIPK2 inh: -13.3; Beta2AR agonist: 2.4; TLR9-MyD88 inh: -2.6; ABHD5-PLIN5 inh: 19.1; TLR4-MyD88 BLA: -5.1

What do the screens show for `CC(NCc1ccc(Cl)cc1Cl)C(O)c1ccccc1` (stereo unspecified)?
Dynein transport: 0.608; NOD2-RIPK2 inh: -9.6; Beta2AR agonist: -3.8; TLR9-MyD88 inh: 17.2; ABHD5-PLIN5 inh: 0.1; TLR4-MyD88 BLA: -2.3; B2AR ag CP1: 116.8; FAP fluor counter: inactive

How did Cn1cc(C=O)c2nccnc21 do in these assays?
NOD2-RIPK2 inh: -6.1; TLR9-MyD88 inh: -9.8; ABHD5-PLIN5 inh: -1.7

What do the screens show for `CC(NCc1ccc(Cl)cc1)C(O)c1ccccc1` (stereo unspecified)?
Dynein transport: -0.404; NOD2-RIPK2 inh: -9.7; Beta2AR agonist: -4.9; TLR9-MyD88 inh: 1.4; ABHD5-PLIN5 inh: 6.6; TLR4-MyD88 BLA: -1.4; B2AR ag CP1: 102.0; FAP fluor counter: inactive

Results for CC(CCc1ccccc1)NC(C)C(O)c1ccc(O)cc1 (stereo unspecified) ?
Dynein transport: -0.0394; NOD2-RIPK2 inh: -13.0; Beta2AR agonist: 4.1; TLR9-MyD88 inh: 9.2; ABHD5-PLIN5 inh: -1.8; TLR4-MyD88 BLA: 5.1; B2AR ag CP1: 108.8; FAP fluor counter: inactive

How did COC(=O)C1=C(c2cc3ccccc3s2)C[C@@H]2CC[C@H]1N2C(=O)NCc1ccc(C(F)(F)F)cc1 do in these assays?
NOD2-RIPK2 inh: 7.2; Beta2AR agonist: 73.9*; TLR9-MyD88 inh: -0.2; ABHD5-PLIN5 inh: -12.5; B2AR ag CP1: 89.0; FAP fluor counter: inactive

How did O=C(CCc1ccccc1)N1Cc2cc(-c3ccccc3)ccc2-n2nncc2C1 do in these assays?
NOD2-RIPK2 inh: -1.0; ABHD5-PLIN5 inh: 7.6

Results for Nc1ccc(CCN2CCN(c3cccc(C(F)(F)F)c3)CC2)cc1 ?
NOD2-RIPK2 inh: -6.6; Beta2AR agonist: 5.1; TLR9-MyD88 inh: -1.7; ABHD5-PLIN5 inh: 5.5

Results for CCC[C@H](N[C@@H](CCC)[C@H](O)c1ccccc1)[C@H](O)c1ccccc1 ?
NOD2-RIPK2 inh: 9.4; Beta2AR agonist: -6.4; TLR9-MyD88 inh: 0.5; ABHD5-PLIN5 inh: 1.5; B2AR ag CP1: 112.5; FAP fluor counter: inactive

How did COc1ccc(CNCCc2c(C)[nH]c3ccc(OC(F)(F)F)cc23)c(OC)c1 do in these assays?
NOD2-RIPK2 inh: 9.1; Beta2AR agonist: 43.0*; TLR9-MyD88 inh: -11.8; ABHD5-PLIN5 inh: 12.6; B2AR ag CP1: 81.1; FAP fluor counter: inactive

How did COC(=O)C1=C(c2ccc(OCc3ccccc3)cc2)C[C@@H]2CC[C@H]1N2C(=O)NCc1ccc(OC)c(OC)c1 do in these assays?
NOD2-RIPK2 inh: -6.4; Beta2AR agonist: 0.9; TLR9-MyD88 inh: -1.2; ABHD5-PLIN5 inh: 4.5; B2AR ag CP1: 103.1; FAP fluor counter: inactive

What do the screens show for `O=C(Cc1c[nH]c2ccccc12)NNCc1ccc(N(CCCl)CCCl)cc1`?
NOD2-RIPK2 inh: -7.9; Beta2AR agonist: 12.9; TLR9-MyD88 inh: 0.6; ABHD5-PLIN5 inh: 9.7

What do the screens show for `COc1cc(OC)c(OC)cc1CNC(C)C(O)c1ccccc1` (stereo unspecified)?
Dynein transport: 0.0833; NOD2-RIPK2 inh: 2.0; Beta2AR agonist: 5.7; TLR9-MyD88 inh: -0.2; ABHD5-PLIN5 inh: 2.7; TLR4-MyD88 BLA: -9.7; B2AR ag CP1: 117.9; FAP fluor counter: inactive

How did COc1ccc(C(O)C(C)NC(C)C(O)c2ccc(OC)cc2)cc1 (stereo unspecified) do in these assays?
NOD2-RIPK2 inh: 4.4; Beta2AR agonist: -1.2; ABHD5-PLIN5 inh: 4.5; B2AR ag CP1: 122.8; FAP fluor counter: inactive

How did CCCCC(CC)CNCC(O)c1ccccc1 (stereo unspecified) do in these assays?
Dynein transport: -0.57; NOD2-RIPK2 inh: -13.3; Beta2AR agonist: -10.6; TLR9-MyD88 inh: 2.1; ABHD5-PLIN5 inh: 5.2; TLR4-MyD88 BLA: -2.5

What do the screens show for `COc1ccc(C(O)CNC(C)C)c(F)c1OC` (stereo unspecified)?
NOD2-RIPK2 inh: -17.7; Beta2AR agonist: -13.4; TLR9-MyD88 inh: -6.4; ABHD5-PLIN5 inh: 9.3; B2AR ag CP1: 115.8; FAP fluor counter: inactive

Results for CCOc1c(Cl)cc(CNC(C)C(O)c2ccccc2)cc1OC (stereo unspecified) ?
Dynein transport: 0.301; NOD2-RIPK2 inh: -9.0; Beta2AR agonist: 6.6; TLR9-MyD88 inh: -5.3; ABHD5-PLIN5 inh: -3.4; TLR4-MyD88 BLA: 6.0; B2AR ag CP1: 106.9; FAP fluor counter: inactive

What do the screens show for `CC(NCc1cccc(Cl)c1Cl)C(O)c1ccccc1` (stereo unspecified)?
Dynein transport: -0.315; NOD2-RIPK2 inh: 0.1; Beta2AR agonist: -12.0; TLR9-MyD88 inh: -7.5; ABHD5-PLIN5 inh: 5.6; TLR4-MyD88 BLA: -6.2; B2AR ag CP1: 108.7; FAP fluor counter: inactive

What do the screens show for `CCC(Oc1cc(Cl)ccc1Cl)C(=O)N1CCC2(CC1)OCCO2` (stereo unspecified)?
NOD2-RIPK2 inh: -7.4; Beta2AR agonist: 7.3; TLR9-MyD88 inh: -4.7; ABHD5-PLIN5 inh: 1.5

What do the screens show for `CN(C)C1CCc2[nH]c3c(F)cc(F)cc3c2C1` (stereo unspecified)?
NOD2-RIPK2 inh: -4.1; TLR9-MyD88 inh: -1.5; ABHD5-PLIN5 inh: 0.8

Results for CC12CCC(=O)C=C1CCC1C2CCC2(C)C(O)(C(=O)CO)CCC12O (stereo unspecified) ?
NOD2-RIPK2 inh: 1.9; Beta2AR agonist: 4.4; TLR9-MyD88 inh: 10.3; ABHD5-PLIN5 inh: 1.1

Results for CCOCN(C(=O)CCl)c1c(C)cccc1CC ?
NOD2-RIPK2 inh: 0.4; Beta2AR agonist: 5.7; TLR9-MyD88 inh: 4.8; ABHD5-PLIN5 inh: 3.5

Results for C=C1[C@@H](OC(C)=O)[C@]23C[C@@H]1[C@@H](OC(C)=O)CC2[C@]12C4C[C@H]3[C@H]1N(CC)C[C@]4(C)CC[C@@H]2O (stereo partly specified) ?
NOD2-RIPK2 inh: -4.4; Beta2AR agonist: 2.6; TLR9-MyD88 inh: 2.5; ABHD5-PLIN5 inh: 1.9

Results for CCOC(=O)C(c1c(O)c2ccccc2oc1=O)c1c(O)c2ccccc2oc1=O ?
NOD2-RIPK2 inh: -3.8; ABHD5-PLIN5 inh: 5.3

Compound activity from PubChem BioAssay.
